The target of test [1] is T1, Progesterone receptor (Homo sapiens) (UniProt P06401).
T1 sequence (whole entry): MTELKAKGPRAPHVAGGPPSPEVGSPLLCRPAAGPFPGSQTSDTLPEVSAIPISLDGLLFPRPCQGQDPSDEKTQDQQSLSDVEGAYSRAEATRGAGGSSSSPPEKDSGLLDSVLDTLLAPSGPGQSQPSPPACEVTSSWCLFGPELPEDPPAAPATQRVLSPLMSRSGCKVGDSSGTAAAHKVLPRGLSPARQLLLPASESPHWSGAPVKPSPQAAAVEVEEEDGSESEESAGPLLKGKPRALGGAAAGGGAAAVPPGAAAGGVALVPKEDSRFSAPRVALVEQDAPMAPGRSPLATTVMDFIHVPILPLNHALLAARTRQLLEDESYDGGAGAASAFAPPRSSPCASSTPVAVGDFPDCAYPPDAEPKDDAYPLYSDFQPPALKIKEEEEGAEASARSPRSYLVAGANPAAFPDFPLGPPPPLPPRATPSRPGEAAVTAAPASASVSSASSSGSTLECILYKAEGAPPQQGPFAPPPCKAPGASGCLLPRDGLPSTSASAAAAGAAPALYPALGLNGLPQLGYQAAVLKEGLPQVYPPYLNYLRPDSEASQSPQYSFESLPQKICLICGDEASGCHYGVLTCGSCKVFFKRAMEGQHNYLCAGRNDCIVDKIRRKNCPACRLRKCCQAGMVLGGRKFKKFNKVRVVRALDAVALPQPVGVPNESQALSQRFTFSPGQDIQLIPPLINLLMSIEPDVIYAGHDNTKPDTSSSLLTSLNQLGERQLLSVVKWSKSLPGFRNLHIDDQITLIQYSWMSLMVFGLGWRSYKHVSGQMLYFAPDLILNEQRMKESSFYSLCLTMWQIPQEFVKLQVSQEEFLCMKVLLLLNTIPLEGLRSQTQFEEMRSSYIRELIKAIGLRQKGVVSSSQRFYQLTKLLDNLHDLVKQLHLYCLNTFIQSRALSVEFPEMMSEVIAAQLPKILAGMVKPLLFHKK
The experiment in a line: Agonist efficacy for human progesterone receptor (hPR) was compared to that of progesterone (100%). It counts as functional. The method in brief:
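Cotransfection assay in CV-1 cells transiently transfected by calcium phosphate coprecipitation with hPR plasmid, MTV-LUC reporter, pRS-β-Gal and filler DNA. Full dose–response curves from 10^-12 to 10^-5 M were run. […] Values are the mean of at least three experiments with triplicate determinations, or of two experiments, or a single experiment.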

Test [2] addresses T2, Progesterone receptor (Homo sapiens, UniProt P06401).
T2 sequence (P06401 whole entry): T1 sequence (whole entry)
Description: Antagonistic activity was determined in Human progesterone receptor(hPR) of CV-1 cells in cotransfection assay. The class given is functional, cell-based.

Test [3] has as its target T2, Progesterone receptor. The experiment in a line: Agonistic activity to the human progesterone receptor (hPR)assayed in CV-1 cells in cotransfection assay. It counts as functional, cell-based.
Test [4] addresses T1, Progesterone receptor (Homo sapiens). The experiment in a line: Human progesterone receptor (hPR) antagonist efficacy was determined as a function (%) of maximal inhibition of progesterone at EC50 value. It counts as functional. The method in brief: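 hPR antagonist-mode cotransfection in CV-1 cells transiently transfected by calcium phosphate coprecipitation with hPR plasmid, MTV-LUC reporter, pRS-β-Gal and filler DNA. […] Values come from one, two, or at least three experiments in triplicate.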

The target of test [5] is T2, Progesterone receptor. Description: The binding affinity on Human progesterone receptor (hPR-A) using progesterone as radioligand.
Test [6] has as its target T3, Mineralocorticoid receptor (Homo sapiens, UniProt P08235).
T3 sequence (P08235 whole entry): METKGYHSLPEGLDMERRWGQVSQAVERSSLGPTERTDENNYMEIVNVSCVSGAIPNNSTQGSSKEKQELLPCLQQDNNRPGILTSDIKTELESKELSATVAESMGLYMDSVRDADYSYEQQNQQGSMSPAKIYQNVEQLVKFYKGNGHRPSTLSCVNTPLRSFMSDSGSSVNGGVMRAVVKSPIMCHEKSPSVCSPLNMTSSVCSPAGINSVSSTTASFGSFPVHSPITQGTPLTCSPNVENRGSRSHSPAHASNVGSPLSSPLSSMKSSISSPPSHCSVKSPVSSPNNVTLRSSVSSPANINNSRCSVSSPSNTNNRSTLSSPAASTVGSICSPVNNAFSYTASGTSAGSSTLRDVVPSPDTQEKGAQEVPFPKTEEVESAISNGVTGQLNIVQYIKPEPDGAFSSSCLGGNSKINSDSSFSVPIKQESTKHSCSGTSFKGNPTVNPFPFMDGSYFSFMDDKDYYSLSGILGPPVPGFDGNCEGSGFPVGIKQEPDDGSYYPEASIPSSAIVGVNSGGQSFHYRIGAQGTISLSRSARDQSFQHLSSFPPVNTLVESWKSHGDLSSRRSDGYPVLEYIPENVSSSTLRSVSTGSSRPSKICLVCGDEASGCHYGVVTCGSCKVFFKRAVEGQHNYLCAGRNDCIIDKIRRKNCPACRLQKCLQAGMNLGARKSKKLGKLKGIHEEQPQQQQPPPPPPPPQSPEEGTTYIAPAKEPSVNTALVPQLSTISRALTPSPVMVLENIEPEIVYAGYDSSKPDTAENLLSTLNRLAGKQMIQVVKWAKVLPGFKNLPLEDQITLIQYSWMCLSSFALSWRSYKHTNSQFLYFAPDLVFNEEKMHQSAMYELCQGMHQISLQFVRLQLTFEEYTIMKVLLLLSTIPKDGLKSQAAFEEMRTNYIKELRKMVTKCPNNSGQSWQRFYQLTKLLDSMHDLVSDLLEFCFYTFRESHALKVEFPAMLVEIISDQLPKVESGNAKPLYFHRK
The experiment in a line: Antagonistic activity was determined in Human mineralocorticoid receptor(hMR) of CV-1 cells in cotransfection assay. It counts as functional, cell-based.

In test [7] the target is T4, Glucocorticoid receptor (Homo sapiens, UniProt P04150).
T4 sequence (P04150 whole entry): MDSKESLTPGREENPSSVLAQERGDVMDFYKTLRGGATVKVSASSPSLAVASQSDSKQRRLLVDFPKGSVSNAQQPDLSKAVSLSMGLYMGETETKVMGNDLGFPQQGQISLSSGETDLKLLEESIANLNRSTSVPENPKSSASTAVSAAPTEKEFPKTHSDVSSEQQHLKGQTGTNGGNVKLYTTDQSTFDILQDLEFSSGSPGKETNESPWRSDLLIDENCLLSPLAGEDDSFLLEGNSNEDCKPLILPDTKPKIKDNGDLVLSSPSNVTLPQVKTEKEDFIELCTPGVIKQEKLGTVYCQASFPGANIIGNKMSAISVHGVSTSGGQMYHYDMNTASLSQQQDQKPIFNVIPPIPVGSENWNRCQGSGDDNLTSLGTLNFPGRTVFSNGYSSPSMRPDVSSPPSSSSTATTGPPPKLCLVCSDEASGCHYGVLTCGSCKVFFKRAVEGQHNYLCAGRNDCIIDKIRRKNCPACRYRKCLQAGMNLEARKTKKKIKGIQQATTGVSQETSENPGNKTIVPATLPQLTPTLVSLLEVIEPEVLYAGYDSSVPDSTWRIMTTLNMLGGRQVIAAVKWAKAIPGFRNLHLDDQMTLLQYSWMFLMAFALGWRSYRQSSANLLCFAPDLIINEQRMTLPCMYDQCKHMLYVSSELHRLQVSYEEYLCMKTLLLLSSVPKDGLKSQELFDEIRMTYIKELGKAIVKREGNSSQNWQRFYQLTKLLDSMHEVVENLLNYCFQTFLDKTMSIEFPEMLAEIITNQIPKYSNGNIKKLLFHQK
The experiment in a line: Agonist activity against Human glucocorticoid receptor(hGR) expressed in CV-1 cells. It counts as functional, cell-based.

The target of test [8] is T4, Glucocorticoid receptor.
The target in test [9] is T4, Glucocorticoid receptor. The source holds these as a separate data set.
Test [10] addresses T5, Androgen receptor (Homo sapiens, UniProt P10275).
T5 sequence (P10275 whole entry): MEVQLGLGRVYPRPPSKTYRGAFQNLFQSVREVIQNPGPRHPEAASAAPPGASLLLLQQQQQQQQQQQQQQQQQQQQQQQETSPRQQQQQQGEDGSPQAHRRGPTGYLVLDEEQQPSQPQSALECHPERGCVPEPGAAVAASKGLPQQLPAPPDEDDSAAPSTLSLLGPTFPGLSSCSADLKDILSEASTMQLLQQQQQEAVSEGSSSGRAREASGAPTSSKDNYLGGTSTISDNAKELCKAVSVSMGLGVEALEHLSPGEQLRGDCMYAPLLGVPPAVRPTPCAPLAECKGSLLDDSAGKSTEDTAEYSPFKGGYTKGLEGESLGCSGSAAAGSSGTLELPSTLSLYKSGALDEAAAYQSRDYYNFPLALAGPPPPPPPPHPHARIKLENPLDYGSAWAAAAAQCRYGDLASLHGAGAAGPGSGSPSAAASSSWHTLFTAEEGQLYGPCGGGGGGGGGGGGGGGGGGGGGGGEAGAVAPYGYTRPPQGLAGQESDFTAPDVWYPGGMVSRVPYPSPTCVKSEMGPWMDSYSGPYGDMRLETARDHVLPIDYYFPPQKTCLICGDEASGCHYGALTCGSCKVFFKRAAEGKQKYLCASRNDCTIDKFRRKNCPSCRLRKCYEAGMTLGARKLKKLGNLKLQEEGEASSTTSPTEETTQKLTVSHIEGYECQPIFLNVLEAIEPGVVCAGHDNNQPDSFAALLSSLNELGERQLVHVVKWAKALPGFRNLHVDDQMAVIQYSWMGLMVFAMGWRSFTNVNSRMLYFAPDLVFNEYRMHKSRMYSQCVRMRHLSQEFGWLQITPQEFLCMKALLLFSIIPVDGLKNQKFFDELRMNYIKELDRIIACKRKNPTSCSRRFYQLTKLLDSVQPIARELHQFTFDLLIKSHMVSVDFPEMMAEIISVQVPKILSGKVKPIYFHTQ

Test [11] has as its target T5, Androgen receptor. This is another data set of the same source.

One may read the IC50 as the midpoint of a concentration-inhibition curve. A lower IC50 goes with inhibition by little substance. By EC50 is commonly meant the concentration giving half of the maximal effect. Higher therefore signals a less potent agent. As a reminder, the Ki is a measure of affinity in units of concentration, obtained from inhibition or displacement. Higher therefore signals a looser hold on the target. For `CC1=CC(C)(C)Nc2ccc3c(c21)C(c1ccc(Br)nc1)Oc1ccccc1-3` (stereo unspecified), the results for the Efficacy in [1] and in test [4] were 24% and 86%, respectively. The compound also registered an IC50 on Progesterone receptor [2] of 54 nM. In addition, on Progesterone receptor [3], a half-maximal response (EC50) required 3900 nM. On Progesterone receptor [5], the Ki was 3.9 nM.

In the case of `CC1=CC(C)(C)Nc2ccc3c(c21)C(c1cccc(F)c1)Oc1ccccc1-3` (stereo unspecified), the Efficacy in [1] came to 48%; in [4], 74%. The IC50 at Progesterone receptor [2] stood at 150 nM. For the same compound, the midpoint of the response at Progesterone receptor [3], the EC50, lay at 8 nM. The compound further displayed a Ki at Progesterone receptor [5] of 0.69 nM.

As to `CC1=CC(C)(C)Nc2ccc3c(c21)C(c1ccc(F)c(C(F)(F)F)c1)Oc1ccccc1-3` (stereo unspecified), the Efficacy in test [1] worked out at 60%; in [4], 56%. The compound also displayed an IC50 against Progesterone receptor [2] of 4600 nM. At Progesterone receptor [3], this compound returned an EC50 of 25 nM. This compound also had a Ki at Progesterone receptor [5] of 6.8 nM.

For `CC1=CC(C)(C)Nc2ccc3c(c21)C(c1ccc(F)cc1)Oc1ccccc1-3` (stereo unspecified), the Efficacy came out at 28% in test [1] and 77% in test [4]. The compound further had an IC50 on Progesterone receptor [2] of 342 nM. For the same compound, at Progesterone receptor [3], the EC50 came out at 8 nM. Moreover, the Ki at Progesterone receptor [5] was found to be 5.3 nM.

In the case of `COc1ccc(C2Oc3ccccc3-c3ccc4c(c32)C(C)=CC(C)(C)N4)cc1` (stereo unspecified), the Efficacy in test [1] is below 20%; in test [4] it was 65%. At Progesterone receptor [2], this compound showed an IC50 of 105 nM. This compound yielded an EC50 at Progesterone receptor [3] above 10000 nM. For the same compound, the affinity on Progesterone receptor [5] corresponds to a Ki of 13.3 nM.

Consider `CC(=O)O[C@]1(C(C)=O)CC[C@H]2[C@@H]3C[C@H](C)C4=CC(=O)CC[C@]4(C)[C@H]3CC[C@@]21C` [MEDROXYPROGESTERONE ACETATE], for which the IC50 in test [6] turned out to be 1200 nM. Moreover, the EC50 at Glucocorticoid receptor [7] was 10 nM. At Glucocorticoid receptor [8], the Ki came to 13.2 nM.

On to `CC1=CC(C)(C)Nc2ccc3c(c21)C(c1ccccc1)Oc1ccccc1-3` (stereo unspecified), for which the IC50 against Glucocorticoid receptor [9] amounted to 226 nM; in [6], 354 nM; against Progesterone receptor [2], 290 nM; on Androgen receptor [10] it was 745 nM. The EC50 at Progesterone receptor [3] is 156 nM. Besides, the figures for the Ki at Glucocorticoid receptor [8], at Progesterone receptor [5] and on Androgen receptor [11] were 154 nM, 3.6 nM and 1860 nM, respectively.

Regarding `CC1=CC(C)(C)Nc2ccc3c(c21)C(c1cc(F)cc(Br)c1)Oc1ccccc1-3` (stereo unspecified), the Efficacy came to 49% in [1] and 65% in [4]. Also, the IC50 on Progesterone receptor [2] was 1210 nM. The response on Progesterone receptor [3] was half-maximal at 27 nM (EC50). This compound also came in with a Ki at Progesterone receptor [5] of 2.4 nM.

As for `CC1=CC(C)(C)Nc2ccc3c(c21)C(c1cccc(Br)n1)Oc1ccccc1-3` (stereo unspecified), the Efficacy came out at 21% in test [1] and 86% in [4]. For the same compound, on Progesterone receptor [2], the IC50 amounted to 71 nM. Further, the EC50 on Progesterone receptor [3] turned out to be 1700 nM. This compound also yielded a Ki on Progesterone receptor [5] of 13.8 nM.

For the compound `CC(=O)c1ccc(C2Oc3ccccc3-c3ccc4c(c32)C(C)=CC(C)(C)N4)cc1` (stereo unspecified), the figures for the Efficacy in [1] and in test [4] were below 20% and 68%, respectively. This compound gave an IC50 against Progesterone receptor [2] of 132 nM. The same compound registered an EC50 at Progesterone receptor [3] above 10000 nM. Further, the Ki on Progesterone receptor [5] was determined as 8.8 nM.

`CC1=CC(C)(C)Nc2ccc3c(c21)C(c1ccc(C(F)(F)F)cc1)Oc1ccccc1-3` (stereo unspecified): the Efficacy in test [1] came to 35%; in [4] it was 49%. This compound also gave an IC50 against Progesterone receptor [2] of 150 nM. For the same compound, the response at Progesterone receptor [3] was half-maximal at 33 nM (EC50). At Progesterone receptor [5], this compound showed a Ki of 10.8 nM.
